Shown are actives, neighbours in structure and some others; about 4.5% of the full set was active somewhere.
STAT1 activator = STAT1 signaling activators, primary screen, cell-based, HTS, luciferase reporter; NIH 3T3 STAT1-luciferase reporter, IFN-gamma, luminescence; 100% = IFN-gamma alone, no compound; activation (% of control), % at 5.5 µM; actives 2.6% (n = 200,000);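 active = activation above the screen-wide mean activation plus 3 SD, cut at about 130% in these data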;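 also: raw ratio to IFN-gamma control signal so 100% means no change and 0% no light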
PERK inhibitor = block of dimerizer-induced PERK translation repression, primary screen, PERK inhibitor project, CHO PERK-DD cells, SEAP luminescence, HTS | Eukaryotic translation initiation factor 2-alpha kinase 3 (Homo sapiens), Q9NZJ5 | CHO PERK-DD fusion, SEAP luminescence translation reporter | inhibition, % at 5.6 µM | actives 0.17% (n = 220,000) | AID 1416, 2008;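 active = inhibition above the mean inhibition of all tested compounds plus 3 SD, set separately per screening campaign, cut at about 2.9% in these data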;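 also: PERK kinase domain activated by AP20187 dimerizer at 100 nM; 0% = DMSO with dimerizer and 100% = rapamycin at 8.4 µM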
Target sequence (Q9NZJ5 whole entry, looked up, the tested form may be a part): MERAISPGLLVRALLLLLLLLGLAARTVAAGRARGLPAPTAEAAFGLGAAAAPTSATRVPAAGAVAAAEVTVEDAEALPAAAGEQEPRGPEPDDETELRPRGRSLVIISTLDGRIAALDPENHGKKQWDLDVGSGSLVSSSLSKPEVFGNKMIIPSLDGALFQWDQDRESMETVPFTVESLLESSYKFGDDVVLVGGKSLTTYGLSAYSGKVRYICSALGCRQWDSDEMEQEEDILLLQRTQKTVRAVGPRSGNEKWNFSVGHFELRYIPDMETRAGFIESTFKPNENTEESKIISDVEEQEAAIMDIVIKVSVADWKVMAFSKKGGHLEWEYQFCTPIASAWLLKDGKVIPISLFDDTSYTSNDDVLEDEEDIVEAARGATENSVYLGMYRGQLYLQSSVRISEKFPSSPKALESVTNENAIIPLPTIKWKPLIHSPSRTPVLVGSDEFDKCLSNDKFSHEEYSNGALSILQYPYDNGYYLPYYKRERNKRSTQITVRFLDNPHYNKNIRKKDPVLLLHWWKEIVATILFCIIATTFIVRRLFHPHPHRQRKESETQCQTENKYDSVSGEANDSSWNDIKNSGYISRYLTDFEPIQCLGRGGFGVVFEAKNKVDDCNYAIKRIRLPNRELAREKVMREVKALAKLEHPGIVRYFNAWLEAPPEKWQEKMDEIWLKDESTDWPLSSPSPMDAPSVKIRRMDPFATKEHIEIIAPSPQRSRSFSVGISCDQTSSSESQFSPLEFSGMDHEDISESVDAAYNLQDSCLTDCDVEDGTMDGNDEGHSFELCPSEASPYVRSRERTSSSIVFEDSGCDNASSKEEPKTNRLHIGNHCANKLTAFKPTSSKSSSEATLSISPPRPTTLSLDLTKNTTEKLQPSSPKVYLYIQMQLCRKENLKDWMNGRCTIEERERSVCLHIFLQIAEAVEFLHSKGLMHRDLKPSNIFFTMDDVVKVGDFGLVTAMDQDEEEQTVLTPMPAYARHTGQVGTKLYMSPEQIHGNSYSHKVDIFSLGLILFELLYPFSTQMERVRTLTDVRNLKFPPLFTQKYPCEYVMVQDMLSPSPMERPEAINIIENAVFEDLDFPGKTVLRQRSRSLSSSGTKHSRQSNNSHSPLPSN
MDM2 E3 inh = MDM2-luciferase reporter signal enhancers, primary screen, MDM2 E3 ligase inhibitor project, cell-based, luminescence, 1536-well | cell-based MDM2 ubiquitination luciferase reporter, 2 h; 0 = plate control, 100 = twice control, blank-subtracted | signal enhancement, % at 5 µM | actives 0.11% (n = 210,000) | AID 1230, 2008;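 active = signal enhancement of 30% or more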;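 also: luminescence tracks abundance of the self-degrading MDM2-luciferase fusion protein; higher signal means inhibition of MDM2 E3 ligase activity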
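system = mammalian cells stably expressing self-ubiquitinating, self-degrading MDM2 E3–luciferase fusion | quantity = 2000 cells per well seeded | incubation = 4 h cell settling then 2 h compound exposure, 37 °C | signal = SteadyLite luminescence, 15 min reagent step | benchmarks = plate control and blank wells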
AHR act = AHR activators, primary screen, cell-based, luminescence, luciferase reporter, human. Aryl hydrocarbon receptor (Homo sapiens), P35869. AHR-responsive luciferase reporter cells. activation, % at 5 µM. actives 2.5% (n = 320,000). AID 2796, 2010; in the data active = activation above about 47%;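 also: 0% = vehicle wells and 100% = reference agonist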
NF-kB expr up = activators of NF-kB expression in neurons, primary screen, cell-based, HTS; fold change at 12.5 µM; human neuronal cells, NF-kB reporter expression; active compounds read high; AID 1239, 2008; actives 1.6% (n = 190,000); in the data active = fold change above about 3.3
APP 5'UTR act = activators of APP 5'UTR luciferase reporter, primary screen, SH-SY5Y cells; SH-SY5Y APP 5'UTR luciferase reporter, luminescence; zero percent = DMSO vehicle wells; activation, % at 2 µM; actives 1% (n = 190,000); AID 1276, 2008;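 active = activation above a set limit, based on mean plus 3 SD of controls, cut at about 140% in these data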
STAT1 act conf = STAT1 signaling activators, confirmation, cell-based, HTS, luciferase reporter; shares compounds with STAT1 activator; NIH 3T3 STAT1-luciferase reporter, IFN-gamma potentiation, luminescence; 100% = IFN-gamma EC80 alone, no compound; activation (% of control), % at 5.7 µM; actives 97% (n = 1,200);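 active = activation above a set limit carried over from the earlier primary STAT1 screen, cut at about 140% in these data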;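 also: simple ratio to median IFN-gamma plus DMSO wells so 0% means no light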
NFkB act STAT1ct = NF-kB reporter activators, TNF-alpha stimulated, counter-screen for STAT1 activator project, cell-based, HEK293T, luciferase luminescence. AID 1306, 2008. shares compounds with STAT1 activator. actives 43% (n = 1,200). activation (% of control), % at 5.7 µM. 100% = TNF-alpha with vehicle only;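 active = activation above the mean of solvent-only control wells plus 3 SD, set per campaign, cut at about 130% in these data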;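 also: TNF-alpha given at a submaximal dose yielding about 80% of full reporter signal; values are well signal over median control so 100% means no change and 0% no light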
STAT3 act 2 = STAT3 reporter activation by STAT1 hits, confirmation, counter-screen for STAT1 activator project, U3A cells, luciferase, luminescence; activation (% of control), % at 5.7 µM; IL-6; cells lack STAT1; 100 = IL-6 alone, no compound effect; shares compounds with STAT1 activator; actives 46% (n = 1,200);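 active = activation above the solvent-only control well mean plus 3 SD, set per plate batch, cut at about 110% in these data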;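 also: 0% = no luminescence and 100% = median IL-6 plus DMSO wells; higher means more STAT3 reporter activation so hits are non-selective activators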
Numbers without * were called inactive; / = not tested or not shown.

SMILES	STAT1 activator	PERK inhibitor	MDM2 E3 inh	AHR act	NF-kB expr up	APP 5'UTR act	STAT1 act conf	NFkB act STAT1ct	STAT3 act 2
CSc1ncc(CN2CCc3c([nH]c4ccccc34)C2C(C)(C)C)cn1 (stereo unspecified)	/	/	/	13.3	/	/	/	/	/
CN(C)c1ccc(N=C/C=C2/N(C)c3ccccc3C2(C)C)cc1	172.7*	0.0	-16.2	/	0.6	163.7*	121.2	117.4	109.6
CNC(=O)c1c(Cl)cnn1-c1ccc(C)cc1	161.1*	0.4	-15.8	24.5	2.3	109.2	164.4*	138.1*	114.4*
O=C(Cn1nc(-c2ccc(Cl)cc2)c2ccccc2c1=O)NN1CCOCC1	/	1.4	-11.9	-1.7	/	/	/	/	/
O=C(Nc1ccc(-c2nc3cccnc3s2)cc1)c1ccco1	152.2*	0.0	-28.2	36.7	3.9*	216.2*	227.1*	113.2	96.8
Cc1ccc(S(=O)(=O)Nc2ccc(-c3ccc4nncn4n3)cc2)cc1	/	/	/	2.7	/	/	/	/	/
COc1ccc(CCNC(=O)CC2SC(=NCCC(C)C)NC2=O)cc1OC (stereo unspecified)	103.9	0.3	-6.9	-1.1	0.98	22.5	/	/	/
COc1ccc(-n2ncc3c(NCc4ccco4)ncnc32)cc1	162.2*	0.5	-17.1	11.5	3.22	95.4	185.2*	138.0*	114.5*
Cc1ccc(C2=NN(S(C)(=O)=O)C(c3ccc4c(c3)OCO4)C2)cc1 (stereo unspecified)	210.9*	-0.3	-2.6	18.4	10.4*	139.4*	256.5*	141.3*	140.0*
CCOC(=O)Cc1csc(N/N=C/c2ccccc2)n1	113.8	-0.1	-12.4	-11.4	1.06	31.4	/	/	/
COc1ccc(-c2csc(-c3ccccc3)n2)c(OC)c1	153.4*	-0.3	-17.9	36.9	11.7*	195.0*	226.9*	144.4*	144.0*
C=CCNc1nc(-c2cc3ccccc3o2)cs1	185.3*	0.1	-11.3	32.9	7.54*	210.1*	225.5*	86.4	84.6
CCOC(=O)C1=C(COC(=O)c2ccccc2[N+](=O)[O-])NC(=O)NC1C (stereo unspecified)	/	/	/	-0.5	/	/	/	/	/
Cc1csc2nc(SCC(=O)Nc3ccccc3F)[nH]c(=O)c12	/	/	/	1.5	/	/	/	/	/
CC(C)(C)C(=O)Nc1nc(-c2ccccc2)ns1	164.9*	0.0	-17.5	7.8	5.91*	144.5*	199.8*	129.0	109.6
COc1cc(/C=N/O)ccc1OCc1ccc(Cl)cc1	155.2*	0.3	-24.1	4.9	8.39*	191.2*	282.9*	147.5*	141.1*
COc1cccc(/C=C/C(=O)c2cccc([N+](=O)[O-])c2)c1OC	95.5	-0.1	2.5	14.4	1.09	0.7	/	/	/
COc1ncccc1-c1nnn(-c2ccc(Cl)c(Cl)c2)n1	158.3*	1.1	/	23.2	3.97*	105.7	163.9*	131.7	101.2
C/C(=N/NC(=O)c1ccco1)c1ccc(NC(=O)c2ccc(F)cc2)cc1	155.3*	1.1	10.7	2.3	1.04	56.0	125.1	118.3	96.3
NNC(=O)c1ccc(COc2ccc([N+](=O)[O-])cc2)o1	/	0.4	-10.3	11.8	/	/	/	/	/
CCn1c2ccccc2c2cc(NC(=O)COC(=O)c3ccccc3O)ccc21	92.5	0.3	-6.5	34.4	1.06	8.9	/	/	/
CCCC(=O)Nc1ccc(Cl)c(NC(=O)c2cccnc2Cl)c1	100.5	0.5	-18.4	-0.1	0.88	1.3	/	/	/
Cc1ccc(C(=O)Nc2ccc(-c3csc(C)n3)cc2)cc1	163.5*	0.5	-5.1	-5.0	2.61	185.6*	187.5*	133.0	92.9
O=c1c2c(nc3cc(-c4ccc(F)cc4)[nH]n13)CCC2	152.2*	1.0	-20.5	16.1	1.04	98.7	176.0*	118.1	102.3
CCC(=O)c1ccc(OCC(=O)Nc2nc(-c3cccnc3)cs2)cc1	/	/	/	25.4	/	/	/	/	/
SMILES	STAT1 activator	PERK inhibitor	MDM2 E3 inh	AHR act	NF-kB expr up	APP 5'UTR act	STAT1 act conf	NFkB act STAT1ct	STAT3 act 2
CC(C)C(c1nnnn1CCc1ccccc1)N1CCSCC1 (stereo unspecified)	91.2	0.4	-14.8	-0.5	1.04	24.6	/	/	/
Cc1ccc(C(=O)c2sc3nsc(C)c3c2N)cc1	154.2*	-0.2	-26.3	64.4*	6.33*	197.9*	238.6*	145.0*	113.6*
CCC(=O)Nc1sc2c(c1C#N)CCCCC2	112.7	-1.0	16.1	1.1	1.76	-3.7	/	/	/
Cn1cccc1C(=O)C(=O)Nc1ccc(F)c(F)c1	154.0*	0.9	-0.2	-5.6	5.17*	139.3*	192.7*	132.9	106.7
CS(=O)(=O)N1N=C(c2ccc(Br)cc2)CC1c1ccc2c(c1)OCO2 (stereo unspecified)	154.6*	0.0	3.2	19.2	5.45*	111.0	202.9*	135.5*	124.7*
Oc1ccc(/C=N/Nc2ccc(C(F)(F)F)cn2)cc1	167.7*	-0.1	5.0	-0.8	4.75*	126.8	171.9*	108.0	98.9
COc1ccc(-n2ncc3c(N4CCN(Cc5ccccc5)CC4)ncnc32)cc1	112.6	-0.9	-18.2	9.9	1.3	13.4	/	/	/
Cc1ccc(N/C=C2/Sc3ccccc3NC2=O)cc1	168.4*	-0.1	-10.5	28.7	1.73	122.6	192.1*	134.6*	90.5
CC(C)CC(=O)Nc1ccc2nn(-c3ccccc3)nc2c1	177.1*	-0.1	1.5	-6.5	6.3*	179.1*	223.6*	149.0*	109.3
COc1ccc(NC(=O)COC(=O)C2C3CC4OC(=O)C2C4C3)cc1 (stereo unspecified)	/	/	/	1.0	/	/	/	/	/
COc1ccc(-n2ncc3c(NCCN4CCOCC4)ncnc32)cc1	124.6	-1.5	/	1.3	0.64	58.8	/	/	/
COC(=O)C(C)N1C(=O)S/C(=C/c2cc(C)n(-c3ccccn3)c2C)C1=O (stereo unspecified)	151.5*	-0.7	-10.2	-0.8	3.56*	59.2	172.9*	133.3*	115.9*
COc1cccc(CSCC(=O)NCCc2ccccc2)c1OC	/	/	/	-0.8	/	/	/	/	/

Assay outcomes as filed in PubChem.
